Data from PubChem BioAssay AID504513 (The Scripps Research Institute Molecular Screening Center, 2011).
Activity calls are given as the source filed them.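 Rule for the calls: active = PAFAH2 inhibition at least 50% at 0.2 µM with under 50% on each related off-target enzyme; inactive = the rest, including PAFAH2 hits that also hit off-targets.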

Experiments:
Test in all cases: PAFAH2 inhibition and serine hydrolase selectivity, late-stage follow-up, cell lysate, fluorescence, gel-based ABPP, BW5147 T-cell proteome, powder samples (AID 504513);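 note: 0% = DMSO-only band intensity and 100% = blank gel background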
ABHD11 = settings: BW5147 mouse T-cell proteome, FP-Rh gel ABPP, stronger effect = higher value
Outline: (§1)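 System – mouse BW5147 T-cell soluble lysate · Input – 1 mg/mL soluble protein · Reagent – FP-Rh probe at 2 µM · Compound dosing – 0.02, 0.2 or 1 µM compound · Times – 30 min compound, 30 min probe at 25 °C · Signal – in-gel fluorescence of probe-labelled bands, integrated optical density · Read-out – percent band labelling lost versus DMSO control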

APEH = settings: BW5147 mouse T-cell proteome, FP-Rh gel ABPP, stronger effect = higher value
Outline: as §1

ESD = settings: BW5147 mouse T-cell proteome, FP-Rh gel ABPP, stronger effect = higher value
Outline: as §1

LYPLA1 = settings: BW5147 mouse T-cell proteome, FP-Rh gel ABPP, stronger effect = higher value
Outline: as §1

[1] = target: Platelet-activating factor acetylhydrolase 2, cytoplasmic (Mus musculus) (UniProt Q8VDG7); settings: FP-Rh gel ABPP, stronger effect = higher value
Platelet-activating factor acetylhydrolase 2, cytoplasmic (Mus musculus), sequence (Q8VDG7 whole entry, looked up): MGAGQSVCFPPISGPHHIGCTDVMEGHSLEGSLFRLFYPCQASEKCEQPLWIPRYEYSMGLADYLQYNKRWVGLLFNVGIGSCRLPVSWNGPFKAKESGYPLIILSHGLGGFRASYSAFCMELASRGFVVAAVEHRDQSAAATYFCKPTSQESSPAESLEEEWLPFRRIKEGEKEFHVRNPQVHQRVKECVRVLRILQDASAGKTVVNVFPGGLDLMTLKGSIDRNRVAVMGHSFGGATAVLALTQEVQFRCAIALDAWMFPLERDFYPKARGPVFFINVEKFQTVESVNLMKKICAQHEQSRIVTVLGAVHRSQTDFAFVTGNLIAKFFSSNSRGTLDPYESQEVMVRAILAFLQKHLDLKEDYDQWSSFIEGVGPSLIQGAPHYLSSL
Outline: as §1

SMILES	inhibition (ABHD11; at 1 µM)	inhibition (ABHD11; inhibition, at 0.02 µM)	inhibition (ABHD11; inhibition, at 0.2 µM)	inhibition (APEH; at 1 µM)	inhibition (APEH; inhibition, at 0.02 µM)	inhibition (APEH; inhibition, at 0.2 µM)	inhibition (ESD; at 1 µM)	inhibition (ESD; inhibition, at 0.02 µM)	inhibition (ESD; inhibition, at 0.2 µM)	inhibition (LYPLA1; at 1 µM)	inhibition (LYPLA1; inhibition, at 0.02 µM)	inhibition (LYPLA1; inhibition, at 0.2 µM)	inhibition ([1]; PAFAH2, at 1 µM)	inhibition ([1]; PAFAH2, inhibition, at 0.02 µM)	inhibition ([1]; PAFAH2, inhibition, at 0.2 µM)
O=C(N1CCOCC1)n1ncc(-c2ccc(OC(F)(F)F)cc2)n1	100%	25%	100%	0% (inactive)	0%	0%	0% (inactive)	0%	0%	0% (inactive)	0%	0%	50%	0%	50%
O=C(N1CCOCC1)n1ncc(C(O)(c2ccccc2)c2ccccc2)n1	100%	25%	100%	0% (inactive)	0%	0%	0% (inactive)	0%	0%	0% (inactive)	0%	0%	50%	0%	50%
O=C(n1ccnn1)n1c2ccccc2c2ccccc21	0% (inactive)	0%	0%	0% (inactive)	0%	0%	0% (inactive)	0%	0%	0% (inactive)	0%	0%	0% (inactive)	0%	0%
O=C(N1CCCC1)n1ncc(-c2ccccc2)n1	100%	0%	100%	100%	0%	100%	0% (inactive)	0%	0%	0% (inactive)	0%	0%	100%	75%	100%
O=C(N1CCCC1)n1ncc(-c2ccc(-c3ccccc3)cc2)n1	0% (inactive)	0%	0%	0% (inactive)	0%	0%	0% (inactive)	0%	0%	0% (inactive)	0%	0%	100%	100%	100%
O=C(N1CCCC1)n1ccnn1	100% (inactive)	0%	0%	100% (inactive)	0%	0%	0% (inactive)	0%	0%	100% (inactive)	0%	0%	100% (inactive)	0%	0%
O=C(N(c1ccccc1)c1ccccc1)n1ccnn1	100%	0%	50%	0% (inactive)	0%	0%	0% (inactive)	0%	0%	0% (inactive)	0%	0%	0% (inactive)	0%	0%
CN(C)C(=O)n1ccnn1	0% (inactive)	0%	0%	0% (inactive)	0%	0%	0% (inactive)	0%	0%	0% (inactive)	0%	0%	0% (inactive)	0%	0%
CCN(CC)C(=O)n1ccnn1	0% (inactive)	0%	0%	0% (inactive)	0%	0%	0% (inactive)	0%	0%	0% (inactive)	0%	0%	0% (inactive)	0%	0%
O=C(N1CCOCC1)n1ncc(-c2ccccc2)n1	100%	50%	100%	50% (inactive)	0%	25%	0% (inactive)	0%	0%	0% (inactive)	0%	0%	75%	25%	50%
